Test results as given in ChEMBL document CHEMBL2040757, “New N-arylamino biquinoline derivatives: synthesis, antimicrobial, antituberculosis, and antimalarial evaluation” (Eur J Med Chem, 2012).
Values after ≈ are worked out from the molar mass of the structure shown.

What was measured:
Plasmodium falciparum = assay: Antimalarial activity against trophozoite stage of chloroquine-sensitive Plasmodium falciparum 3D7 infected in human erythrocytes after 48 hrs; format: functional, organism-based; conditions: 3D7, 48 h
Outline: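 Parasites were kept in continuous culture in A+ human erythrocytes in RPMI with 10% human serum. Sorbitol-synchronized trophozoites at 1–2% parasitaemia and 2.5% haematocrit were exposed to serial dilutions (maximum 1 mg/ml; 0.02% final DMSO) for 48 h at 37 °C. Growth inhibition was measured; chloroquine and quinine served as positive controls. IC50 came from duplicate experiments.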

Vibrio cholerae = assay: Antibacterial activity against Vibrio cholerae MTCC 3906 by broth microdilution method; format: functional
Aspergillus fumigatus = assay: Antifungal activity against Aspergillus fumigatus MTCC 3008 by broth microdilution method; format: functional
Clostridium tetani = assay: Antibacterial activity against Clostridium tetani MTCC 449 by broth microdilution method; format: functional
[1] = test system: Mycobacterium tuberculosis; assay: Growth inhibition of Mycobacterium tuberculosis H37Rv at 6.25 ug/mL after 12 to 28 days relative to control; format: functional
Candida albicans = assay: Antifungal activity against Candida albicans MTCC 227 by broth microdilution method; format: functional
Salmonella typhi = assay: Antibacterial activity against Salmonella typhi MTCC 98 by broth microdilution method; format: functional, Salmonella enterica subsp. enterica serovar Typhi; conditions: Salmonella enterica
Streptococcus pneumoniae = assay: Antibacterial activity against Streptococcus pneumoniae MTCC 1936 by broth microdilution method; format: functional
Outline: (§1)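 Broth microdilution per NCCLS, with serial dilutions in Mueller Hinton broth and DMSO as diluent. Tubes were incubated overnight at 37 °C. MIC was the lowest concentration giving no visible growth, with the control organism's MIC read to verify concentrations. Tubes without growth were subcultured overnight at 37 °C to judge bacteriostatic versus bactericidal action.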

Bacillus subtilis = assay: Antibacterial activity against Bacillus subtilis MTCC 441 by broth microdilution method; format: functional; outline: as §1
Escherichia coli = assay: Antibacterial activity against Escherichia coli MTCC 443 by broth microdilution method; format: functional; outline: as §1

Row | Compound | IC50 (Plasmodium falciparum) | MIC (Vibrio cholerae) | MIC (Aspergillus fumigatus) | MIC (Clostridium tetani) | inhibition at 6.25 µg/mL [1] | MIC (Candida albicans) | MIC (Salmonella typhi) | MIC (Streptococcus pneumoniae) | MIC (Bacillus subtilis) | MIC (Escherichia coli)
1 | CC1(C)CC(=O)C2=C(C1)N(Nc1ccccc1)C(N)=C(C#N)C2c1cc2ccccc2nc1Cl (stereo not drawn) | 0.015 µg/mL (≈ 0.0319 µM) | 250 µg/mL (≈ 532 µM) | > 1000 µg/mL | 250 µg/mL (≈ 532 µM) | 8% | 500 µg/mL (≈ 1060 µM) | 250 µg/mL (≈ 532 µM) | 200 µg/mL (≈ 426 µM) | 200 µg/mL (≈ 426 µM) | 200 µg/mL (≈ 426 µM)
2 | O=C(O)c1cn(C2CC2)c2cc(N3CCNCC3)c(F)cc2c1=O [CIPROFLOXACIN] |  | 25 µg/mL (≈ 75.4 µM) |  |  |  |  | 25 µg/mL (≈ 75.4 µM) | 50 µg/mL (≈ 151 µM) |  | 25 µg/mL (≈ 75.4 µM)
3 | COc1ccc2nc(Cl)c(C3C(C#N)=C(N)N(Nc4ccc(Br)cc4)C4=C3C(=O)CC(C)(C)C4)cc2c1 (stereo not drawn) | 0.014 µg/mL (≈ 0.0242 µM) | 200 µg/mL (≈ 345 µM) | 500 µg/mL (≈ 864 µM) | 200 µg/mL (≈ 345 µM) | 17% | 1000 µg/mL (≈ 1730 µM) | 125 µg/mL (≈ 216 µM) | 250 µg/mL (≈ 432 µM) | 250 µg/mL (≈ 432 µM) | 200 µg/mL (≈ 345 µM)
4 | CC1(C)CC(=O)C2=C(C1)N(Nc1ccc(Cl)cc1)C(N)=C(C#N)C2c1cc2cc(Cl)ccc2nc1Cl (stereo not drawn) | 0.028 µg/mL (≈ 0.052 µM) | 100 µg/mL (≈ 186 µM) | > 1000 µg/mL | 200 µg/mL (≈ 371 µM) | 87% | > 1000 µg/mL | 100 µg/mL (≈ 186 µM) | 200 µg/mL (≈ 371 µM) | 200 µg/mL (≈ 371 µM) | 62.5 µg/mL (≈ 116 µM)
5 | Cc1ccc2nc(Cl)c(C3C(C#N)=C(N)N(Nc4ccc(Br)cc4)C4=C3C(=O)CC(C)(C)C4)cc2c1 (stereo not drawn) | 0.012 µg/mL (≈ 0.0213 µM) | 250 µg/mL (≈ 444 µM) | > 1000 µg/mL | 250 µg/mL (≈ 444 µM) | 47% | 250 µg/mL (≈ 444 µM) | 250 µg/mL (≈ 444 µM) | 250 µg/mL (≈ 444 µM) | 200 µg/mL (≈ 355 µM) | 250 µg/mL (≈ 444 µM)
6 | CC1(C)CC(=O)C2=C(C1)N(Nc1ccc(Br)cc1)C(N)=C(C#N)C2c1cc2ccccc2nc1Cl (stereo not drawn) | 0.54 µg/mL (≈ 0.984 µM) | 100 µg/mL (≈ 182 µM) | > 1000 µg/mL | 500 µg/mL (≈ 911 µM) | 33% | > 1000 µg/mL | 250 µg/mL (≈ 455 µM) | 100 µg/mL (≈ 182 µM) | 200 µg/mL (≈ 364 µM) | 250 µg/mL (≈ 455 µM)
7 | Cc1ccc(NN2C(N)=C(C#N)C(c3cc4cc(Cl)ccc4nc3Cl)C3=C2CC(C)(C)CC3=O)cc1 (stereo not drawn) | 0.014 µg/mL (≈ 0.027 µM) | 250 µg/mL (≈ 482 µM) | 500 µg/mL (≈ 964 µM) | 250 µg/mL (≈ 482 µM) | 72% | 500 µg/mL (≈ 964 µM) | 250 µg/mL (≈ 482 µM) | 500 µg/mL (≈ 964 µM) | 500 µg/mL (≈ 964 µM) | 250 µg/mL (≈ 482 µM)
8 | Cc1ccc(NN2C(N)=C(C#N)C(c3cc4ccccc4nc3Cl)C3=C2CC(C)(C)CC3=O)cc1 (stereo not drawn) | 0.005 µg/mL (≈ 0.0103 µM) | 250 µg/mL (≈ 517 µM) | 500 µg/mL (≈ 1030 µM) | 250 µg/mL (≈ 517 µM) | 8% | 500 µg/mL (≈ 1030 µM) | 200 µg/mL (≈ 413 µM) | 500 µg/mL (≈ 1030 µM) | 250 µg/mL (≈ 517 µM) | 200 µg/mL (≈ 413 µM)
9 | O=C(N[C@H](CO)[C@H](O)c1ccc([N+](=O)[O-])cc1)C(Cl)Cl [CHLORAMPHENICOL] |  | 50 µg/mL (≈ 155 µM) |  | 50 µg/mL (≈ 155 µM) |  |  | 50 µg/mL (≈ 155 µM) | 50 µg/mL (≈ 155 µM) | 50 µg/mL (≈ 155 µM) | 50 µg/mL (≈ 155 µM)
10 | C=C[C@H]1CN2CC[C@H]1C[C@H]2[C@H](O)c1ccnc2ccc(OC)cc12 [QUININE] | 0.268 µg/mL (≈ 0.826 µM) |  |  |  |  |  |  |  |  | 
11 | COc1ccc2nc(Cl)c(C3C(C#N)=C(N)N(Nc4ccccc4)C4=C3C(=O)CC(C)(C)C4)cc2c1 (stereo not drawn) | 0.22 µg/mL (≈ 0.44 µM) | 500 µg/mL (≈ 1000 µM) | 500 µg/mL (≈ 1000 µM) | 500 µg/mL (≈ 1000 µM) | 80% | 250 µg/mL (≈ 500 µM) | 250 µg/mL (≈ 500 µM) | 250 µg/mL (≈ 500 µM) | 250 µg/mL (≈ 500 µM) | 250 µg/mL (≈ 500 µM)
12 | COc1ccc2nc(Cl)c(C3C(C#N)=C(N)N(Nc4ccc(F)cc4)C4=C3C(=O)CC(C)(C)C4)cc2c1 (stereo not drawn) | 0.25 µg/mL (≈ 0.483 µM) | 100 µg/mL (≈ 193 µM) | 500 µg/mL (≈ 965 µM) | 500 µg/mL (≈ 965 µM) | 22% | 250 µg/mL (≈ 483 µM) | 125 µg/mL (≈ 241 µM) | 200 µg/mL (≈ 386 µM) | 250 µg/mL (≈ 483 µM) | 125 µg/mL (≈ 241 µM)
13 | CC1(C)CC(=O)C2=C(C1)N(Nc1ccc(Cl)cc1)C(N)=C(C#N)C2c1cc2ccccc2nc1Cl (stereo not drawn) | 0.42 µg/mL (≈ 0.833 µM) | 500 µg/mL (≈ 991 µM) | 500 µg/mL (≈ 991 µM) | 250 µg/mL (≈ 496 µM) | 22% | 250 µg/mL (≈ 496 µM) | 500 µg/mL (≈ 991 µM) | 500 µg/mL (≈ 991 µM) | 500 µg/mL (≈ 991 µM) | 200 µg/mL (≈ 396 µM)
14 | Cc1ccc2nc(Cl)c(C3C(C#N)=C(N)N(Nc4ccccc4)C4=C3C(=O)CC(C)(C)C4)cc2c1 (stereo not drawn) | 0.15 µg/mL (≈ 0.31 µM) | 250 µg/mL (≈ 517 µM) | > 1000 µg/mL | 500 µg/mL (≈ 1030 µM) | 12% | 500 µg/mL (≈ 1030 µM) | 200 µg/mL (≈ 413 µM) | 250 µg/mL (≈ 517 µM) | 500 µg/mL (≈ 1030 µM) | 100 µg/mL (≈ 207 µM)
15 | COC1=CC(=O)C[C@@H](C)[C@]12Oc1c(Cl)c(OC)cc(OC)c1C2=O [GRISEOFULVIN] |  |  | 100 µg/mL (≈ 283 µM) |  |  | 500 µg/mL (≈ 1420 µM) |  |  |  | 
